Measured values taken from publication PMC4556268 (Biochemistry, 2008).
Like-named read-outs stand apart in the source and are kept apart here. Each block holds one compound with its values, some of them ahead of it.

What was measured:
RhoGDIα [1] = biological target: T1, RhoGDIα (Homo sapiens, UniProt P52565); test: Photo-affinity labeling of RhoGDIα with azialcohols, LC-MSMS; type: binding
T1 sequence (P52565 1-204): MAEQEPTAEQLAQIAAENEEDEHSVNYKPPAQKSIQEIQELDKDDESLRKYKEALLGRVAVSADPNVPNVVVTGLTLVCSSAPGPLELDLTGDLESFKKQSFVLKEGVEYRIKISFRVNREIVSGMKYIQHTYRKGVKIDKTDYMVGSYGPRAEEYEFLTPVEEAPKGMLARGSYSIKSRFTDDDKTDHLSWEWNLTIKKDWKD

RhoGDIα [2] = biological target: T1, RhoGDIα; type: binding
Method in brief: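 For n-alkanols, halothane was equilibrated first, then alkanol titrated from stocks while emission at 330 nm was tracked; buffer-only additions controlled for halothane evaporation. For AGGC (0–300 µM), 30 min preincubation ±1 mM halothane in gas-tight syringes, then dilution into cuvette. Recovery […] fitted by Hill-type equation (EC50, Fmax, h).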

RhoGDIα [3] = biological target: T1, RhoGDIα; type: binding; remark: listed apart in the source
Method in brief: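 RhoGDIα at 500 nM in 2.8 mL Buffer B (pH 7.5 Tris) in screw-top sealed cuvette with minimal headspace; halothane 0–800 µM; 60 min at room temperature. Steady-state tryptophan emission spectra, excitation 295 nm. Quenching taken as FQ/F0, averaging >10 points at the emission maximum. Fitted to Eq. 1 for Kd, h and maximal quenching.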

RhoGDIα–Cdc42 complex = biological target: T2, RhoGDIα–Cdc42 complex (Homo sapiens, UniProt P52565); type: biochemical; settings: for effect on association of Cdc42 with membranes (Req,Cdc42) / Cdc42–RhoGDIα Dissociation h: with EDTA and GMPPNP; for Cdc42–RhoGDIα Dissociation h: fit to Eq. 6
T2 sequence (P52565 1-204): T1 sequence (P52565 1-204)
Method in brief: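 SPR on L1 chip at 25°C. Running buffer 10 mM HEPES pH 7.4, 150 mM NaCl. Surface cleaned with 10 mM CHAPS; POPC/POPS (4:1) 100 nm LUV captured at 5 µL/min for 15 min; conditioned with 10 mM glycine pH 1.5 and 10 mM NaOH. RhoGDIα–Cdc42 complex typically 0.5 µM in Buffer A with 50 µM GMPPNP and n-alkanol. 14.3 mM EDTA initiated exchange and dissociation. Req from first-order fits versus complex concentration.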

Cdc42 = Cdc42 (Homo sapiens, UniProt P60953); settings: 50 mM (results not shown)
[4] = read-out: Halothane Binding EC50, 0.2 mM halothane, RhoGDIα 500 nM, fit to Eq. 2
[5] = read-out: Halothane Binding KI, 0.2 mM halothane, calculated using Eq. 3

Cdc42, sequence (P60953 whole entry): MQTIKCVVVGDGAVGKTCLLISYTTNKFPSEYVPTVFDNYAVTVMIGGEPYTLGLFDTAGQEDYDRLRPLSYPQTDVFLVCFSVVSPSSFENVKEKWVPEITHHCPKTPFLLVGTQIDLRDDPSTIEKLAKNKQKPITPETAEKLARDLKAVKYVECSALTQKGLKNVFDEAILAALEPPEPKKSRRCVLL

Lowest 3-azialcohol concentration where photoincorporation was detected (RhoGDIα [1]; AGGC +): 100 µM | Residue photolabeled / photolabeled peptide (RhoGDIα [1]; AGGC –): Photolabeled peptide not detected
SMILES: CC1(CCO)N=N1 [3-azibutanol]

Lowest 3-azialcohol concentration where photoincorporation was detected (RhoGDIα [1]; AGGC +): 10 µM | Lowest 3-azialcohol concentration where photoincorporation was detected (RhoGDIα [1]; AGGC –): 10 µM | photolabeling of E193 (RhoGDIα [1]; at levels up to 1 mM): not photolabeled
SMILES: CCCCCC1(CCO)N=N1 [3-azioctanol]

effect on RhoGDIα tryptophan fluorescence in the absence of halothane (RhoGDIα [2]; control without halothane (results not shown)): unaffected | Ki (RhoGDIα [2]; read-out: KI for the displacement of halothane, from EC50 by Eq. 3): 0.01 mM
SMILES: CC(=O)N[C@@H](CSC/C=C(\C)CC/C=C(\C)CC/C=C(\C)CCC=C(C)C)C(=O)O [AGGC, N-acetyl geranylgeranyl cysteine]

Kd (RhoGDIα [3]): 0.147 ± 0.007 mM | blue shift in the emission maxima (RhoGDIα [3]; dose dependent, halothane 0–800 µM): ~ 2 nm | Hill coefficient h for halothane binding (RhoGDIα [3]; fit to Eq. 1): 0.91±0.2 | plateau tryptophan fluorescence intensity, of the original signal (RhoGDIα [3]; halothane 0–800 µM): ~ 30%
SMILES: FC(F)(F)C(Cl)Br (stereo not shown) [halothane, 2-bromo-2-chloro-1,1,1-trifluoroethane]

effect on halothane-induced tryptophan quenching (RhoGDIα [2]; 0.2 mM halothane): negligible effects | effect on association of Cdc42 with membranes (Req,Cdc42) (RhoGDIα–Cdc42 complex): unaffected
SMILES: CCCCCCCO [n-heptanol]

effect on association of Cdc42 with membranes (Req,Cdc42) (RhoGDIα–Cdc42 complex): unaffected
SMILES: CCCCCCO [n-hexanol]
effect on halothane-induced tryptophan quenching (RhoGDIα [2]; 0.2 mM halothane): did not reach saturation within the concentration range used

Halothane Binding h (RhoGDIα [2]; 0.2 mM halothane, fit to Eq. 2): 1.4 ± 0.4 | EC50 (RhoGDIα [2]; [4]): 100 ± 58 mM | Ki (RhoGDIα [2]; [5]): 42 ± 24 mM | Cdc42–RhoGDIα Dissociation h (RhoGDIα–Cdc42 complex): 1.2 ± 0.2
SMILES: CCO [n=2, ethanol]

Halothane Binding Fmax (RhoGDIα [2]; 0.2 mM halothane, fit to Eq. 2): 40 ± 9 | Halothane Binding h (RhoGDIα [2]; 0.2 mM halothane, fit to Eq. 2): 1.2 ± 0.2 | EC50 (RhoGDIα [2]; [4]): 48 ± 4.5 mM | Ki (RhoGDIα [2]; [5]): 20 ± 2 mM
SMILES: CCCO [n=3]

Fmax for displacement of halothane (RhoGDIα [2]; 0.1 mM halothane): 0.55 ± 0.06 | h for displacement of halothane (RhoGDIα [2]; 0.1 mM halothane): 1.0 ± 0.4 | Fmax for displacement of halothane (RhoGDIα [2]; 0.2 mM halothane): 0.59 ± 0.04 | h for displacement of halothane (RhoGDIα [2]; 0.2 mM halothane): 1.1 ± 0.2 | Halothane Binding Fmax (RhoGDIα [2]; 0.2 mM halothane, fit to Eq. 2): 51 ± 4 | Halothane Binding h (RhoGDIα [2]; 0.2 mM halothane, fit to Eq. 2): 1.1 ± 0.1 | Fmax for displacement of halothane (RhoGDIα [2]; 0.5 mM halothane): 0.59 ± 0.05 | h for displacement of halothane (RhoGDIα [2]; 0.5 mM halothane): 1.0 ± 0.1 | Fmax for displacement of halothane (RhoGDIα [2]; 1.0 mM halothane): 0.65 ± 0.08 | h for displacement of halothane (RhoGDIα [2]; 1.0 mM halothane): 1.2 ± 0.2 | Hill coefficient h (RhoGDIα [2]; independent of halothane concentration or chain length): ~ 1 | EC50 (RhoGDIα [2]; read-out: EC50 for displacement of halothane, 0.1 mM halothane): 3 ± 1 mM | EC50 (RhoGDIα [2]; read-out: EC50 for displacement of halothane, 0.2 mM halothane): 11 ± 3 mM | EC50 (RhoGDIα [2]; read-out: EC50 for displacement of halothane, 0.5 mM halothane): 22 ± 5 mM | EC50 (RhoGDIα [2]; read-out: EC50 for displacement of halothane, 1.0 mM halothane): 52 ± 8 mM | EC50 (RhoGDIα [2]; [4]): 10 ± 3 mM | Ki (RhoGDIα [2]; [5]): 4.2 ± 1.2 mM | effect on association of Cdc42 with membranes (RhoGDIα–Cdc42 complex; in the absence of EDTA and GMPPNP): negligible effects | Cdc42–RhoGDIα Dissociation h (RhoGDIα–Cdc42 complex): 1.5 ± 0.3
SMILES: CCCCO [n=4, n-butanol]
effect on rate and extent of exchange of MANT-GDP for GDP (Cdc42): neither the rate nor the extent of exchange of MANT-GDP for GDP were affected
